Measured values reported in ChEMBL document CHEMBL3091319, “Chemical synthesis and biological validation of immobilized protein kinase inhibitory Leucettines” (Eur J Med Chem, 2013).
Calls of active or inactive are those of the source. The rule behind the calls is not given here.

Experiments:
[1] = Inhibition of porcine brain CK1delta/epsilon using RRKHAAIGpSAYSITA as substrate; parameters: species or system Sus scrofa
In short: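 Native porcine brain CK1δ/ε was assayed with the CKS phosphopeptide substrate, [γ-33P]ATP and buffer D for 30 min at 30 °C. Product was captured on P81 paper and counted by scintillation. IC50 was calculated from dose-response curves, with activity as % of the no-inhibitor control.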

[2] = biological target: CDK2/Cyclin A2 (Homo sapiens, UniProt P24941); assay: Inhibition of human recombinant CDK2/cyclin A using [gamma-33P]-ATP after 30 mins by scintillation counting; assay type: protein-complex assay
In short: (§1)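 Native starfish M-phase CDK1/cyclin B or human recombinant CDK2 or CDK5/p25 was incubated with histone H1 (1 mg/mL) and [γ-33P]ATP in buffer D (10 mM MgCl2, 1 mM EGTA, 1 mM DTT, 25 mM Tris/HCl, heparin) at 30 °C for 30 min. BSA was added except for CDK2. Reactions were spotted on P81 paper, washed in 1% phosphoric acid and counted by scintillation. Activity is expressed as % of the no-inhibitor control with blanks subtracted. IC50 was taken from dose-response curves.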

[3] = Inhibition of M phase starfish oocytes CDK1/cyclin B using [gamma-33P]-ATP after 30 mins by scintillation counting; parameters: species or system Asteroidea; in short: as §1
[4] = biological target: Glycogen synthase kinase-3 (Sus scrofa, UniProt B2LUN4+I6LNT8); assay: Inhibition of porcine brain GSK-3alpha/beta using YRRAAVPPSPSLSRHSSPHQSpEDEEE as substrate
In short: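 Reaction harvested onto P81 paper, washed in 1% phosphoric acid, and scintillation-counted. Blanks subtracted; activity as % of the no-inhibitor activity, with DMSO controls. IC50 from dose-response curves.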

[5] = biological target: Dual specificity protein kinase CLK2 (Mus musculus, UniProt O35491); assay: Inhibition of mouse recombinant CLK2 expressed in Escherichia coli using GRSRSRSRSRSR as substrate
Dual specificity protein kinase CLK2, sequence (O35491 whole entry, the tested form may be a part): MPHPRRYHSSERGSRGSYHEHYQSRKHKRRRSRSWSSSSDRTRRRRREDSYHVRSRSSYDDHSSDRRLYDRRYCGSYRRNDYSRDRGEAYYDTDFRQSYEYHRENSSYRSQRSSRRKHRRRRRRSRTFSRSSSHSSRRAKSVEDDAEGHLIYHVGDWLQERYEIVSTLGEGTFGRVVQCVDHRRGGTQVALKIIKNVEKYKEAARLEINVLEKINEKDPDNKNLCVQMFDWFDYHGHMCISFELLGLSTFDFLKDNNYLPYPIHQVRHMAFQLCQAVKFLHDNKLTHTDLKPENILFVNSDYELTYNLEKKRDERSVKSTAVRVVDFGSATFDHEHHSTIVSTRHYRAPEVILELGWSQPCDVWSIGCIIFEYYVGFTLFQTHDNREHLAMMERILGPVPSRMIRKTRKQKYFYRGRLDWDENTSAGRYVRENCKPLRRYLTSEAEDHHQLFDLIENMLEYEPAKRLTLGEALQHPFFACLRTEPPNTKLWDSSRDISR
In short: (§2)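 Human DYRKs and mouse CLKs were expressed in E. coli as GST fusions and purified on glutathione-agarose. Each was assayed with RS peptide substrate and [γ-33P]ATP in buffer D at 30 °C for 30 min. Phosphorylation was read on P81 filters by scintillation. Activity is given as % of maximal after blank subtraction, and IC50 was derived from dose-response curves.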

[6] = biological target: CDK9/cyclin T1 (Homo sapiens, UniProt P50750); assay: Inhibition of human recombinant CDK9/cyclin T using YSPTSPSYSPTSPSYSPTSPSKKKK as substrate; assay type: protein-complex assay
CDK9/cyclin T1, sequence (O60563 whole entry): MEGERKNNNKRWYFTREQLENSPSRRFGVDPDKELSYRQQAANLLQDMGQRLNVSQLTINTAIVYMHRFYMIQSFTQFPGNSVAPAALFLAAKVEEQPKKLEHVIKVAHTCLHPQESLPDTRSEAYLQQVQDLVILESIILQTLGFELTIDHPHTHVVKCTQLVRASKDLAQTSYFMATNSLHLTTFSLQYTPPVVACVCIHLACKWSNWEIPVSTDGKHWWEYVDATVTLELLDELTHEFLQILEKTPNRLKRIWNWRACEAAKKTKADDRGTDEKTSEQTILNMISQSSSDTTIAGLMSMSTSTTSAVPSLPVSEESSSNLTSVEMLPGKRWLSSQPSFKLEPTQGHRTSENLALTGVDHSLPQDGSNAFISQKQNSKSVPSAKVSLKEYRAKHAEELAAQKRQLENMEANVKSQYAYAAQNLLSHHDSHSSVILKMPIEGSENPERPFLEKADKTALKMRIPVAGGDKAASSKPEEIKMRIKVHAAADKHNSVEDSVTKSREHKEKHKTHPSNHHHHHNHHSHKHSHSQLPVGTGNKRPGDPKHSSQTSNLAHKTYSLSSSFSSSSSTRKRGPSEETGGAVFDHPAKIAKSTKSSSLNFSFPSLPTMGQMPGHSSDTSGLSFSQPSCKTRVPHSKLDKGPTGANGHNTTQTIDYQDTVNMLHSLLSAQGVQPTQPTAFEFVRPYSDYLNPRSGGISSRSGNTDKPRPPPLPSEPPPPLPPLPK
CDK9/cyclin T1, sequence (P50750 whole entry): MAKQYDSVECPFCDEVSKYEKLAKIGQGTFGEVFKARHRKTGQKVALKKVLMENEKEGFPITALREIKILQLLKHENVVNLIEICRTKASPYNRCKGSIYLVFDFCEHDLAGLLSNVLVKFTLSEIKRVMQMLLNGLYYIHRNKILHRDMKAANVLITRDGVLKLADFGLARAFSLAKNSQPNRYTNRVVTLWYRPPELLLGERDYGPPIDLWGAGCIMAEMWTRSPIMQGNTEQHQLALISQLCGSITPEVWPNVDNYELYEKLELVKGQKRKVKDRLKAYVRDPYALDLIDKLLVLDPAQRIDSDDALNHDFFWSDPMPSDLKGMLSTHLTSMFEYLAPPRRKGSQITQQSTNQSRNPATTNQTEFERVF
In short: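 CDK9/cyclin T was human recombinant, made in insect cells. It was run like the CDK1 radiometric assay: buffer D with [γ-33P]ATP, 30 min at 30 °C, CDK7/9 tide peptide substrate, P81 capture and scintillation counting. IC50 came from dose-response curves relative to a DMSO control.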

[7] = biological target: Dual specificity protein kinase CLK1 (Mus musculus, UniProt P22518); assay: Inhibition of mouse recombinant CLK1 expressed in Escherichia coli using GRSRSRSRSRSR as substrate; in short: as §2
Dual specificity protein kinase CLK1, sequence (P22518 whole entry): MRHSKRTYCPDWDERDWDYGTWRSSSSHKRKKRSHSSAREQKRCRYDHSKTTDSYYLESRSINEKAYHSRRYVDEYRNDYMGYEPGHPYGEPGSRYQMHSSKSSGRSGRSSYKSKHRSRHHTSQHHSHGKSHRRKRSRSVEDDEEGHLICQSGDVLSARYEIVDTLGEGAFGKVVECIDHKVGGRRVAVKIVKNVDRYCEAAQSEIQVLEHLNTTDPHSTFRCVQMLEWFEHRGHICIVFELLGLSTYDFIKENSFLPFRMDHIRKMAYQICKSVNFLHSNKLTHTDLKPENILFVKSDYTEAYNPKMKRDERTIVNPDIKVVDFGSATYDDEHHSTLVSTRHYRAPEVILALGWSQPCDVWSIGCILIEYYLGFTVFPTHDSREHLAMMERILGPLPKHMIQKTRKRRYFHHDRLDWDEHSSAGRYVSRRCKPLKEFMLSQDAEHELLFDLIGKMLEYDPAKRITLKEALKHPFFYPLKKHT

[8] = biological target: Dual specificity protein kinase CLK3 (Mus musculus, UniProt O35492); assay: Inhibition of mouse recombinant CLK3 expressed in Escherichia coli using GRSRSRSRSRSR as substrate; in short: as §2
Dual specificity protein kinase CLK3, sequence (O35492 whole entry): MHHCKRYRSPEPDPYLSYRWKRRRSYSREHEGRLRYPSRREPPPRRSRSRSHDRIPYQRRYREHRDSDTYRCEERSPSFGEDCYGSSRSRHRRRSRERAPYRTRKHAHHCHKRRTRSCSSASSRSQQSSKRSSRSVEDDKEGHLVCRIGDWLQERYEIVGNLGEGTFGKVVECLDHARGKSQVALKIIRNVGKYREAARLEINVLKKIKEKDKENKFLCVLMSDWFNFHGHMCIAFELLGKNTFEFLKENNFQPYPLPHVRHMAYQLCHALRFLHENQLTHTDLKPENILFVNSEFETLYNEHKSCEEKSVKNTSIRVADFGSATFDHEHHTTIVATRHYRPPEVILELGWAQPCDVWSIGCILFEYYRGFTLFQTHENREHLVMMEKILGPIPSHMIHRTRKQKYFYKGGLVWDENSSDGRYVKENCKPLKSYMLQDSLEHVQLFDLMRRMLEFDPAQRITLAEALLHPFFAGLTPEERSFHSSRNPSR

[9] = biological target: T1, Dual specificity tyrosine-phosphorylation-regulated kinase 2 (Homo sapiens, UniProt Q92630); assay: Inhibition of human recombinant DYRK2 expressed in Escherichia coli using GRSRSRSRSRSR as substrate
T1 sequence (Q92630 whole entry): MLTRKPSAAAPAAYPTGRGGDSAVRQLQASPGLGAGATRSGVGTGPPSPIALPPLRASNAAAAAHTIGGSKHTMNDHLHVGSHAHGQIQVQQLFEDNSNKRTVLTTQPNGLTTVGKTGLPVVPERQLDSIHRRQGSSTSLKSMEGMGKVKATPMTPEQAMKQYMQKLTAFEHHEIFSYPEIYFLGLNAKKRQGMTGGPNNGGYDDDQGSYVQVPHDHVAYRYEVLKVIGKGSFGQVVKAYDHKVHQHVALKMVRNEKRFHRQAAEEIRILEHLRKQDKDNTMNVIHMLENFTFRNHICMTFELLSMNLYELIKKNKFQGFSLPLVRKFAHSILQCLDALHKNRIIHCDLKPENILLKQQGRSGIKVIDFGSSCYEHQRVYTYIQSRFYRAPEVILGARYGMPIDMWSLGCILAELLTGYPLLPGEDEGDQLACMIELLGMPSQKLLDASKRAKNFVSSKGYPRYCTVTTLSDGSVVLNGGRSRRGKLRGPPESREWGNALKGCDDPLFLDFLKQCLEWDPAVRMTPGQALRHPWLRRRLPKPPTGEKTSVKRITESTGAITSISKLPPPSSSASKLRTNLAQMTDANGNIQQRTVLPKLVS

[10] = biological target: Cyclin-dependent kinase 5/CDK5 activator 1 (Homo sapiens, UniProt Q00535); assay: Inhibition of human recombinant CDK5/p25 using [gamma-33P]-ATP after 30 mins by scintillation counting; assay type: protein-complex assay
Cyclin-dependent kinase 5/CDK5 activator 1, sequence (Q00535 whole entry): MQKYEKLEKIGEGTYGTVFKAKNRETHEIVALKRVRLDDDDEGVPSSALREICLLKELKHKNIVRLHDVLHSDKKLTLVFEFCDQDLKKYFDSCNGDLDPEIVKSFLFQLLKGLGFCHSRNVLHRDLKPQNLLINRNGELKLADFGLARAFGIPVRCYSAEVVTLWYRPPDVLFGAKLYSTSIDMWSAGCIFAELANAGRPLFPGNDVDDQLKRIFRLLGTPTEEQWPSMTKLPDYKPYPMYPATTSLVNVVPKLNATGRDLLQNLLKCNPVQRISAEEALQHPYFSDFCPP
Cyclin-dependent kinase 5/CDK5 activator 1, sequence (Q15078 whole entry, further chain): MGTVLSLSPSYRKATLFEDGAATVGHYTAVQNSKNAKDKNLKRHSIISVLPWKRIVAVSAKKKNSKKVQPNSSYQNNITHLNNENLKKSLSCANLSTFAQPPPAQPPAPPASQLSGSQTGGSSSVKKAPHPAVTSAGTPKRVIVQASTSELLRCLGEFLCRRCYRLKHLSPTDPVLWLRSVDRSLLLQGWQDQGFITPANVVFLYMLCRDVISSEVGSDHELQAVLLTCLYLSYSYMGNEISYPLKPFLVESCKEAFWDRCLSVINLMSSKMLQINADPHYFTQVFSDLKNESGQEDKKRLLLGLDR

[11] = biological target: Dual specificity tyrosine-phosphorylation-regulated kinase 1A (Homo sapiens, UniProt Q13627); assay: Inhibition of human recombinant DYRK1A expressed in Escherichia coli using GRSRSRSRSRSR as substrate
[12] = biological target: T2, Dual specificity tyrosine-phosphorylation-regulated kinase 3 (Homo sapiens, UniProt O43781); assay: Inhibition of human recombinant DYRK3 expressed in Escherichia coli using GRSRSRSRSRSR as substrate
T2 sequence (O43781 whole entry): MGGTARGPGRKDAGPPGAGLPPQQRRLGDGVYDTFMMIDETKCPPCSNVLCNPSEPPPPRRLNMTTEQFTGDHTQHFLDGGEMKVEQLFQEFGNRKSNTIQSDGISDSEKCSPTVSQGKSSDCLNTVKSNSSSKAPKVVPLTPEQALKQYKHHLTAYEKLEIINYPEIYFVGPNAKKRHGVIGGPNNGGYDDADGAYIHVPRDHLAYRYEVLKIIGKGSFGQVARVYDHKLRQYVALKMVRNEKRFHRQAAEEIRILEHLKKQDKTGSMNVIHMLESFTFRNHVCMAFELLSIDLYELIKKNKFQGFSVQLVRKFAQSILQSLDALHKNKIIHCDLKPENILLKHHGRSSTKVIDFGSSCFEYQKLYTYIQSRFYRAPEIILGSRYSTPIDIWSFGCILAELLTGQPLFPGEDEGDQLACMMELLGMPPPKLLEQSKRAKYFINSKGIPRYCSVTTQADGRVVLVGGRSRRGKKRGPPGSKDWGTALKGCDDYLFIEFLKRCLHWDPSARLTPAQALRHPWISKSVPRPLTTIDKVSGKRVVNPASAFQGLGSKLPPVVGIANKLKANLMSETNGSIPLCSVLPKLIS

[13] = biological target: Dual specificity tyrosine-phosphorylation-regulated kinase 1B (Homo sapiens, UniProt Q9Y463)
Dual specificity tyrosine-phosphorylation-regulated kinase 1B, sequence (Q9Y463 whole entry): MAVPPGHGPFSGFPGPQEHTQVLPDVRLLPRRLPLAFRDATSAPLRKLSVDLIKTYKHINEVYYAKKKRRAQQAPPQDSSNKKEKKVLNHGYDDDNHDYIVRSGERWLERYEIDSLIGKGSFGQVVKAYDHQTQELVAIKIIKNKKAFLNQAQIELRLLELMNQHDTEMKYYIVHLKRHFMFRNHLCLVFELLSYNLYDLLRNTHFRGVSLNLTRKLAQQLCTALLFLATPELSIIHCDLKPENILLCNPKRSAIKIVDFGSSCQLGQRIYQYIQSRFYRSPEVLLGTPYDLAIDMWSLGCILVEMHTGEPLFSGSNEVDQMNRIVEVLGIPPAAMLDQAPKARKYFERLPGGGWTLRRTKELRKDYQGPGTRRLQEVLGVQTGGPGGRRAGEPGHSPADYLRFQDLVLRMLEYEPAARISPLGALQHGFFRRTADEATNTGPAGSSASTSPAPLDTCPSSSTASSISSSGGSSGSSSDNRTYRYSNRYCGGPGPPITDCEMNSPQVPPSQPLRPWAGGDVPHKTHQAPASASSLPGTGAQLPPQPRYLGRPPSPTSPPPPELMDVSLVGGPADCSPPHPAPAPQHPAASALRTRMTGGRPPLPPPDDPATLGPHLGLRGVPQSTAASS

[14] = biological target: Dual specificity protein kinase CLK4 (Mus musculus, UniProt O35493); assay: Inhibition of mouse recombinant CLK4 expressed in Escherichia coli using GRSRSRSRSRSR as substrate
Dual specificity protein kinase CLK4, sequence (O35493 whole entry): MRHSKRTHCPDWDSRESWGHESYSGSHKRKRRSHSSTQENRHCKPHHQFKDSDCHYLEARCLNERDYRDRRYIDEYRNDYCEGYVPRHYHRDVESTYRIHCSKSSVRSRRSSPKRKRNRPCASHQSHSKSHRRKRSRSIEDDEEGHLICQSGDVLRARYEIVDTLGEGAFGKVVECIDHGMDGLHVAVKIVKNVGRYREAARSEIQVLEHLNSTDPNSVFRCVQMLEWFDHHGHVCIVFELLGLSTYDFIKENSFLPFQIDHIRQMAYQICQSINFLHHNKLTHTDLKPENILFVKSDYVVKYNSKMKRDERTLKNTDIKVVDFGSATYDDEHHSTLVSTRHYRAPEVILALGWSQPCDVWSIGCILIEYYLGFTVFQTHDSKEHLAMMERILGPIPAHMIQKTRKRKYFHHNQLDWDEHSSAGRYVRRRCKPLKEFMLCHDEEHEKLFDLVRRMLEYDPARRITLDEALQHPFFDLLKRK

[15] = organism: Mus musculus; assay: Binding affinity to GSK3 in mouse brain extracts by Western blot analysis; assay type: tissue-based
In short: (§3)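 Mouse brains homogenized and sonicated in Mops pH 7.2 buffer with β-glycerophosphate, phosphatase and protease inhibitors, spun 15 min at 17,000×g at 4 °C. Extract (1 or 2 mg total protein) rotated 30 min at 4 °C with ligand-linker coupled via amine to CNBr-activated Sepharose. Beads washed 4×, boiled 3 min in LDS/DTT, then 10% Bis-Tris SDS-PAGE and immunoblot with specific antibodies and ECL.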

[16] = biological target: Dual specificity tyrosine-phosphorylation-regulated kinase 1A (Mus musculus) (UniProt Q61214); assay: Binding affinity to DYRK1A in mouse brain extracts by Western blot analysis; assay type: tissue-based; in short: as §3

Compound | IC50 [1] [µM] | IC50 [2] [µM] | IC50 [3] [µM] | IC50 [4] [µM] | IC50 [5] [µM] | IC50 [6] [µM] | IC50 [7] [µM] | IC50 [8] [µM] | IC50 [9] [µM] | IC50 [10] [µM] | IC50 [11] [µM] | IC50 [12] [µM] | IC50 [13] [µM] | IC50 [14] [µM] | Activity [15] | Activity [16]
O=C1NC(Nc2ccccc2)=N/C1=C\c1ccc2c(c1)OCO2 | > 10 | > 10 | > 10 | 0.73 | 0.32 | > 10 | 0.035 | 3 |  |  |  |  |  |  |  | 
NCCOCCOCCO | > 10 | > 10 | > 10 | > 10 | > 10 | > 10 | > 10 | > 10 | > 10 | > 10 | > 10 | > 10 | > 10 | > 10 |  | 
NCCOCCOCCOc1ccc(NC2=N/C(=C\c3ccc4c(c3)OCO4)C(=O)N2)cc1 | > 10 | > 10 | > 10 | 0.27 | 0.28 | 7.4 | 0.075 | 0.81 | 0.15 | > 10 | 0.05 | 0.2 | 0.11 | 0.081 | Active | Active
O=C1NC(Nc2ccccc2)=N/C1=C\c1ccccc1 | > 10 | > 10 | > 10 | > 100 | > 10 | > 10 | > 10 | > 10 | > 10 | > 10 | > 100 | > 10 | > 10 | > 10 |  | 
NCCOCCOCCOCCOc1ccc(NC2=N/C(=C\c3ccc4c(c3)OCO4)C(=O)N2)cc1 | > 10 | > 10 | > 10 | 0.2 | 0.21 | 3.7 | 0.061 | 0.55 | 0.13 | > 10 | 0.028 | 0.18 | 0.072 | 0.061 | Active | Active
NCCOCCOCCOc1ccc(NC2=N/C(=C\c3ccccc3)C(=O)N2)cc1 | > 10 | > 10 | > 10 | 40 | > 10 | > 10 | > 10 | > 10 | > 10 | > 10 | 8.5 | > 10 | > 10 | > 10 | Active | Active
